# Data taken from ChEMBL document CHEMBL1126828, “Structure-activity relationships of trans-3,4-dimethyl-4-(3-hydroxyphenyl)piperidine antagonists for mu- and kappa-opioid receptors” (J Med Chem, 1993).
# pKi: −log10 of the molar value.
# Experiments:
# [1] = target: Kappa-type opioid receptor (Cavia porcellus, UniProt P41144); experiment: Binding affinity towards kappa-opioid receptor by displacement of [3H]-EKC at from guinea pig cortical tissue
# Mu-type opioid receptor [2] = target: T1, Mu-type opioid receptor (Rattus norvegicus, UniProt P33535); experiment: Binding affinity towards mu opioid receptor by displacement of [3H]NAL from rat brain homogenates; type: tissue-based
# [3] = target: Kappa-type opioid receptor (Rattus norvegicus) (UniProt P34975); experiment: Tested for the antagonism of kappa opioid receptor diuresis at a dose of 0.08 mg/kg subcutaneously; type: functional, organism-based; set-up: dose 0.08 mg/kg
# Method in brief: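 Male Long-Evans hooded rats (350-500 g), bremazocine HCl 0.08 mg/kg sc to induce diuresis, test antagonist sc at once on opposite side; metabolism cages, urine volume at 2 and 5 h. Three rats per dose, doses varied 2-fold; AD50 = dose halving 5-h urination.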
# [4] = target: Mu-type opioid receptor (Mus musculus) (UniProt P42866); experiment: Antagonism of opioid analgesia using a mouse writhing model to block morphine ([…]) induced mu-opioid receptor (subcutaneously dosed); type: functional, organism-based
# [5] = target: Kappa-type opioid receptor (Mus musculus) (UniProt P33534); experiment: Antagonism of opioid analgesia using a mouse writhing model to block U-50,488 ([…]) induced kappa-opioid receptor subcutaneously; type: functional, organism-based
# Mu-type opioid receptor [6] = target: T1, Mu-type opioid receptor; experiment: Binding affinity towards mu-opioid receptor by displacement of [3H]NAL at 10 nM from rat brain homogenates; type: tissue-based
# Mu-type opioid receptor [7] = target: T1, Mu-type opioid receptor; experiment: Binding affinity towards mu-opioid receptor by displacement of [3H]NAL at 100 nM from rat brain homogenates; type: tissue-based
# Chain of Mu-type opioid receptor (Mus musculus) (P42866 whole entry): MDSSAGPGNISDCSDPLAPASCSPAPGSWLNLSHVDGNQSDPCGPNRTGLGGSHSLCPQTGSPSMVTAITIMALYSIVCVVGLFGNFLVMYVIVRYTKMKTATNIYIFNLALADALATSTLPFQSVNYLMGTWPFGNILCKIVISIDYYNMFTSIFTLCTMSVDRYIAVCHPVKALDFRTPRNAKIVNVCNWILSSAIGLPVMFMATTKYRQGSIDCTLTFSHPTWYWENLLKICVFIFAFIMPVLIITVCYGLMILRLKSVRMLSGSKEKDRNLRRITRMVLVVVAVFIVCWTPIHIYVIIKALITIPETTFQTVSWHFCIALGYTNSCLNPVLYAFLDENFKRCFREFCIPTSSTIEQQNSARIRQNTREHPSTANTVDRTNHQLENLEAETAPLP
# Chain of Kappa-type opioid receptor (P41144 whole entry): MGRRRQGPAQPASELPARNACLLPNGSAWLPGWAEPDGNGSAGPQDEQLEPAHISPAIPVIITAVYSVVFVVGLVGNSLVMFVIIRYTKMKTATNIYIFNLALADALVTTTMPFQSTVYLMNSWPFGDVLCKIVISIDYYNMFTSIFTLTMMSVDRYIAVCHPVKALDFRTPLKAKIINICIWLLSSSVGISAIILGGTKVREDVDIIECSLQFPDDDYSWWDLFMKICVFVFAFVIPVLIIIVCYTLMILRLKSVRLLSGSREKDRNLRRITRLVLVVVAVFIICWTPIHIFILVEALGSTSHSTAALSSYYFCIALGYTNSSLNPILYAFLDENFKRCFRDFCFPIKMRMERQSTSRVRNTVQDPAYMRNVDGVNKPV
# Chain of Kappa-type opioid receptor (Rattus norvegicus) (P34975 whole entry): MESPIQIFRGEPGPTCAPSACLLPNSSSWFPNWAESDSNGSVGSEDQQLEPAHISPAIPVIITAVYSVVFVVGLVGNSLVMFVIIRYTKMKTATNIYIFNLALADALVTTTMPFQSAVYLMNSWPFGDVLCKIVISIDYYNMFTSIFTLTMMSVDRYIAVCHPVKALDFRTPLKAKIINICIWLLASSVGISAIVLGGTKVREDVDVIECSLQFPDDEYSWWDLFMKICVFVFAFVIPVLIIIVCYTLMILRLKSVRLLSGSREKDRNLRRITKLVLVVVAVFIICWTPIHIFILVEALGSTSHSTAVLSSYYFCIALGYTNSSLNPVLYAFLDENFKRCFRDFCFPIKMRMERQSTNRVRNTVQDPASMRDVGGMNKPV
# T1 sequence (P33535 whole entry): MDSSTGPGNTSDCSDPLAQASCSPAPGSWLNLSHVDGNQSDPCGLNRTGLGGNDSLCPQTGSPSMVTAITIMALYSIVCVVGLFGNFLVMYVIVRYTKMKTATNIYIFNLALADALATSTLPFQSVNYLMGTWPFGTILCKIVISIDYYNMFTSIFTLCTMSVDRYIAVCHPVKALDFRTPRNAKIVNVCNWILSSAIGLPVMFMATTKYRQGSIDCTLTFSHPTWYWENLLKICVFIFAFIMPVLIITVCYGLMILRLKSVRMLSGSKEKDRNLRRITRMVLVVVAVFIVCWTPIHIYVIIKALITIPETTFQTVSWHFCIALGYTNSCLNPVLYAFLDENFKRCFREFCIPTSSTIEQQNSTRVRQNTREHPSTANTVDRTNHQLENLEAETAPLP
# Chain of Kappa-type opioid receptor (Mus musculus) (P33534 whole entry): as the sequence (P34975 whole entry) above, with E11D, A17S, P51S, V308A counted along it
Compound,pKi [1],pKi (Mu-type opioid receptor [2]),AD50 [3] [mg/kg],AD50 [4] [mg/kg],AD50 [5] [mg/kg],pKi (Mu-type opioid receptor [6]),pKi (Mu-type opioid receptor [7])
C[C@H]1CN(CCC(=O)c2ccccc2)CC[C@@]1(C)c1cccc(O)c1 (stereo in doubt; 8),6.79,8.44,,,,,
C[C@@H]1CN(CCC(=O)c2ccccc2)CC[C@]1(C)c1cccc(O)c1,6.50,7.92,,,,,
C[C@H]1CN(CCCc2ccccc2)CC[C@@]1(C)c1cccc(O)c1,7.82,9.16,1.1,2.4,,,
COc1ccccc1CCCN1CC[C@@](C)(c2cccc(O)c2)[C@@H](C)C1,,9.02,2.2,0.18,> 0.64,,
C[C@H]1CN(Cc2ccco2)CC[C@@]1(C)c1cccc(O)c1,7.15,8.24,,0.71,1.35,,
C[C@H]1CN(CCc2ccccc2)CC[C@@]1(C)c1cccc(O)c1,,,1.8,0.16,1.4,,
Cc1ccc(CCN2CC[C@@](C)(c3cccc(O)c3)[C@@H](C)C2)cc1,,,11,> 1.25,> 1.25,7.28,7.02
C[C@H]1CN(CCc2cccc(F)c2)CC[C@@]1(C)c1cccc(O)c1,,,1.4,0.14,0.84,8.49,
C[C@H]1CN(C)CC[C@@]1(C)c1cccc(O)c1,6.08,7.10,> 10,0.74,,,
CCCCCN1CC[C@@](C)(c2cccc(O)c2)[C@@H](C)C1,,8.37,0.69,0.37,,,
C[C@H]1CN(CCCc2ccco2)CC[C@@]1(C)c1cccc(O)c1,7.85,8.85,,0.08,0.26,,
C[C@H]1CN(CC(O)Cc2ccccc2)CC[C@@]1(C)c1cccc(O)c1 (some centres undefined),,,3.7,0.27,0.85,7.06,7.00
C[C@H]1CN(CCC(=O)c2ccccc2)CC[C@@]1(C)c1cccc(O)c1 (stereo in doubt; 6) [listing 1 of 2 here],,,3.2,0.14,4.5,,
C[C@H]1CN(CCCc2cccs2)CC[C@@]1(C)c1cccc(O)c1 (stereo in doubt; 42) [listing 1 of 2 here],8.48,9.70,,,,,
C[C@H]1CN(CCC(=O)c2ccccc2)CC[C@@]1(C)c1cccc(O)c1 (stereo in doubt; 6) [listing 2 of 2 here],6.68,8.27,,,,,
C[C@H]1CN(CC2CC2)CC[C@@]1(C)c1cccc(O)c1,,7.68,,1.3,6.1,,
C[C@H]1CN(CC(O)c2ccccc2)CC[C@@]1(C)c1cccc(O)c1 (some centres undefined),,,6.9,2.4,11.8,7.32,7.01
C[C@H]1CN(CC2CCCO2)CC[C@@]1(C)c1cccc(O)c1 (some centres undefined),,,3.2,0.6,0.75,7.59,7.22
C[C@H]1CN(CCc2ccncc2)CC[C@@]1(C)c1cccc(O)c1,,,14,> 1.25,> 1.25,7.27,7.00
CCN1CC[C@@](C)(c2cccc(O)c2)[C@@H](C)C1,7.74,7.28,,> 1.25,> 1.25,,
C[C@@H]1CN(CCCc2cccs2)CC[C@]1(C)c1cccc(O)c1,7.89,8.74,,,,,
Cc1cccc(CCCN2CC[C@@](C)(c3cccc(O)c3)[C@@H](C)C2)c1,,8.55,10,> 1.25,> 0.32,,
C[C@H]1CN(Cc2ccccc2)CC[C@@]1(C)c1cccc(O)c1,,,2.5,0.29,0.45,7.19,7.05

Compound,pKi [1],pKi (Mu-type opioid receptor [2]),AD50 [3] [mg/kg],AD50 [4] [mg/kg],AD50 [5] [mg/kg],pKi (Mu-type opioid receptor [6]),pKi (Mu-type opioid receptor [7])
CCCCCCN1CC[C@@](C)(c2cccc(O)c2)[C@@H](C)C1,,9.54,0.7,0.052,0.11,,
C[C@H]1CN(CCC(O)c2cccs2)CC[C@@]1(C)c1cccc(O)c1 (some centres undefined),7.93,9.30,1.4,0.07,0.14,,
C[C@H]1CN(CCc2ccccc2Cl)CC[C@@]1(C)c1cccc(O)c1,,8.46,3.4,0.31,0.51,,
C[C@H]1CN(CCOc2ccccc2)CC[C@@]1(C)c1cccc(O)c1,7.24,8.89,3,0.14,> 40,,
C[C@H]1CN(CCCc2cccc(Cl)c2)CC[C@@]1(C)c1cccc(O)c1,,,11,0.76,> 1.25,7.05,7.00
C=CCN1CC[C@@](C)(c2cccc(O)c2)[C@@H](C)C1,6.50,7.80,,1.3,> 10,,
C[C@H]1CN(CCc2cccs2)CC[C@@]1(C)c1cccc(O)c1,,8.28,3.8,0.25,0.25,,
C[C@H]1CN(CCc2cccc3ccccc23)CC[C@@]1(C)c1cccc(O)c1,,,> 5,0.08,0.51,8.96,
C[C@H]1CN(CCCCc2ccccc2)CC[C@@]1(C)c1cccc(O)c1,,8.70,4.1,0.28,> 1.25,,
C[C@H]1CN(CCC(=O)c2cccs2)CC[C@@]1(C)c1cccc(O)c1,7.82,8.82,,,,,
C[C@H]1CN(CCc2cccc(Cl)c2)CC[C@@]1(C)c1cccc(O)c1,,9.52,3.6,0.44,0.38,,
Cc1ccccc1CCCN1CC[C@@](C)(c2cccc(O)c2)[C@@H](C)C1,8.05,9.21,1.4,0.05,0.09,,
C[C@H]1CN(CCCCc2cccs2)CC[C@@]1(C)c1cccc(O)c1,,,3.3,0.16,0.43,7.64,7.16
C[C@H]1CN(CCCOc2ccccc2)CC[C@@]1(C)c1cccc(O)c1,7.21,9.00,8.4,> 1.25,> 1.25,,
C[C@H]1CN(Cc2ccoc2)CC[C@@]1(C)c1cccc(O)c1,,,3.8,0.4,0.71,7.09,7.00
Cc1cccc(CCN2CC[C@@](C)(c3cccc(O)c3)[C@@H](C)C2)c1,,,5.7,0.27,0.95,7.08,7.00
C[C@H]1CN(CCCc2cccs2)CC[C@@]1(C)c1cccc(O)c1 (stereo in doubt; 41) [listing 1 of 2 here],8.21,9.25,,,,,
C[C@H]1CN(CCCc2ccsc2)CC[C@@]1(C)c1cccc(O)c1,8.00,,,,,9.59,
C[C@H]1CN(CCCc2cccs2)CC[C@@]1(C)c1cccc(O)c1 (stereo in doubt; 42) [listing 2 of 2 here],,,,0.03,0.25,,
CCCCCCCN1CC[C@@](C)(c2cccc(O)c2)[C@@H](C)C1,,9.21,,,,,
C[C@H]1CN(CCC(O)c2ccccc2)CC[C@@]1(C)c1cccc(O)c1 (some centres undefined),7.90,9.02,,,,,
C[C@H]1CN(CCCc2cccs2)CC[C@@]1(C)c1cccc(O)c1 (stereo in doubt; 41) [listing 2 of 2 here],,,,,0.3,,
